Activity calls are given as the source filed them.
How the values were obtained:
Rattus norvegicus [1] = assay: Antihypertensive activity in spontaneously hypertensive rats at 100 mg/kg po/day for 2 days; format: functional, organism-based; parameters: dose 100 mg/kg
Summary of the method: (§1)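 Male 16-week-old Okamoto SHR (mean arterial pressure about 170 mmHg), 1-3 rats per compound. Given by gavage in 2% preboiled starch (50 mg/mL), 100 mg/kg or less, with 0.9% NaCl load (25 mL/kg). Second dose without saline 24 h later. Mean arterial pressure measured 28 h after first dose. Active if ≤116 mmHg in one rat or mean ≤122 mmHg in two.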

[2] = target: T1, Thromboxane-A synthase (Rattus norvegicus) (UniProt P49430); assay: Inhibitory activity for thromboxane synthetase determined by TXB2 levels in platelets from spontaneously hypertensive rats.; parameters: concentration or dose not given beside the values; conditions: concentration not given here
T1 sequence (whole entry): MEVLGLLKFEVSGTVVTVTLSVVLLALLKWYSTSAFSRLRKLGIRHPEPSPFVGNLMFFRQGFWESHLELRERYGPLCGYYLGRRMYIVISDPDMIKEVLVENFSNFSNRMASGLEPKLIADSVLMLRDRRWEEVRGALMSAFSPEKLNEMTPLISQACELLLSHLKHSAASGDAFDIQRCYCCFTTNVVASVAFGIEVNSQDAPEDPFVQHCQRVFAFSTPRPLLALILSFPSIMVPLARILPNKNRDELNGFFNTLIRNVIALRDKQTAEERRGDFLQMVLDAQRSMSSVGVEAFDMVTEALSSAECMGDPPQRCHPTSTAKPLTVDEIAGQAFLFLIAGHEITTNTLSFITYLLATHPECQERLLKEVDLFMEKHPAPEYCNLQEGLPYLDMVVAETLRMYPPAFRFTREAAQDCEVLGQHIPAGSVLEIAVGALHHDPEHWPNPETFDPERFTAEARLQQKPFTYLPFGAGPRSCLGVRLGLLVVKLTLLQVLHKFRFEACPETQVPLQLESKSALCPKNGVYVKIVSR
Summary of the method: (§2)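 Washed SHR platelets in oxygenated Krebs phosphate buffer, pH 7.4, 4.5-6.0 × 10^4/μL, incubated with vehicle or drug for 10 min at 37 °C. Stopped with ice and citric acid. Supernatant TXB2 measured by RIA; TXB2 in boiled controls subtracted; % inhibition calculated. IC50 read graphically from % inhibition vs log concentration; single-point screen at 10^-4 M.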

Rattus norvegicus [3] = assay: Antihypertensive activity in spontaneously hypertensive rats tested at 100 mg/kg po/day for 2 days; format: functional, organism-based; parameters: dose 100 mg/kg; summary of the method: as §1
Thromboxane-A synthase [4] = target: T2, Thromboxane-A synthase (Rattus norvegicus, UniProt P49430); assay: Compound was tested for inhibitory activity against thromboxane synthetase
T2 sequence (P49430 whole entry): T1 sequence (whole entry)
Summary of the method: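 Washed SHR platelets in oxygenated Krebs phosphate buffer, pH 7.4, 4.5-6.0 × 10^4/μL, incubated with vehicle or drug for 10 min at 37 °C. Stopped with ice and citric acid. Supernatant TXB2 measured by RIA; TXB2 in boiled controls subtracted; % inhibition calculated.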

Thromboxane-A synthase [5] = target: T2, Thromboxane-A synthase; assay: compound was tested for inhibitory activity against thromboxane synthetase,; summary of the method: as §2

Row | Structure (SMILES) | inhibition [2] | IC50 (Thromboxane-A synthase [4]) | IC50 (Thromboxane-A synthase [5]) | Activity (Rattus norvegicus [1]) | Activity (Rattus norvegicus [3])
1 | Cc1cn(CCCNC(=O)c2ccc(Cl)cc2)cn1 | 93% | – | – | Active | –
2 | C=CCNc1ccc(Cl)cc1C(=O)NCCCn1ccnc1 | 95% | – | – | Active | –
3 | Cc1cn(CCCNC(=O)c2cccc(Cl)c2)cn1 | 84% | – | – | Active | –
4 | O=C(NCCCn1ccnc1)c1ccc(C(F)(F)F)cc1 | 93% | – | – | Active | –
5 | Cc1nccn1CCCNC(=O)c1ccc(C(F)(F)F)cc1 | 36% | – | – | Active | –
6 | O=C(NCCCCCn1ccnc1)c1ccc(C(F)(F)F)cc1 | 100% | 700 nM | – | – | inactive
7 | O=C(NCCCn1ccnc1)c1cccc(C(F)(F)F)c1 | 100% | 4000 nM | – | Active | –
8 | O=C(NCCCn1ccnc1)c1cccc(Br)c1 | 91% | – | – | Active | –
9 | Cc1cn(CCCNC(=O)c2ccc(Br)cc2)cn1 | 80% | – | – | Active | –
10 | O=C(NCCCn1cnc(-c2ccccc2)c1)c1ccc(Cl)cc1 | 69% | – | – | Active | –
11 | Nc1ccc(Cl)cc1C(=O)NCCCn1ccnc1 | 96% | – | – | Active | –
12 | Nc1ccccc1C(=O)NCCCn1ccnc1 | 89% | – | – | Active | –
13 | Cc1cn(CCCNC(=O)c2ccc(C(F)(F)F)cc2)cn1 | 92% | – | – | Active | –
14 | CSc1ccc(C(=O)NCCCn2ccnc2)cc1 | 100% | 500 nM | – | – | inactive
15 | O=C(NCCCn1cncn1)c1ccccc1 | 77% | – | – | Active | –
16 | CN(C)c1ccc(C(=O)NCCCn2cncn2)cc1 | 64% | – | – | Active | –
17 | Cc1ccc(CC(=O)NCCCn2ccnc2)cc1 | 58% | – | – | Active | –
18 | Cc1cn(CCCNC(=O)c2ccc(Cl)c(Cl)c2)cn1 | 90% | – | – | Active | –
19 | O=C(Cc1cccc(Cl)c1)NCCCn1ccnc1 | 75% | – | – | Active | –
20 | Cc1nccn1CCCNC(=O)c1ccc(Cl)cc1 | 0% | – | – | Active | –

More lines, main results first:

Row | inhibition [2] | IC50 (Thromboxane-A synthase [4]) | IC50 (Thromboxane-A synthase [5]) | Structure (SMILES) | Activity (Rattus norvegicus [1]) | Activity (Rattus norvegicus [3])
21 | 75% | – | – | O=C(NCCCn1ccnc1)c1cccc(Cl)c1 | Active | –
22 | 95% | 5000 nM | – | O=C(NCCCCn1ccnc1)c1ccc(Cl)cc1 | – | inactive
23 | 85% | – | – | O=C(NCCCn1ccnc1)c1ccc(Br)cc1 | Active | –
24 | 100% | 800 nM | – | O=C(NCCCCCCn1ccnc1)c1ccc(Cl)cc1 | – | inactive
25 | 97% | 550 nM | – | O=C(NCCCn1ccnc1)c1ccc(I)cc1 | – | inactive
26 | 87% | – | – | O=C(NCCCCn1ccnc1)c1ccc(Br)cc1 | Active | –
27 | 100% | 100 nM | – | O=C(NCCCCCCCCn1ccnc1)c1ccc(Cl)cc1 | Active | –
28 | 100% | – | 5 µM | O=C(NCCCCCn1ccnc1)c1ccc(Cl)cc1 | – | inactive
29 | 95% | – | – | O=C(NCCCn1ccnc1)c1ccc(Cl)cc1 | Active | –
